INS promoter act – TRM-6 insulin promoter activation; activation, % at 2 µM; AID 1296; TRM-6 cells (human fetal islet line), insulin promoter eGFP reporter, imaging; plate-scaled: unstimulated 0, stimulated control 100; 0.81% of 130,000 active;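 active = activation at 2 µM above a set limit, confirmed on inspection of the cell images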;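 also: share of cells whose green reporter signal exceeds an intensity cutoff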
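Assay system: TRM-6 human fetal islet cells, insulin promoter–eGFP reporter; Also added: 0.75 µM tamoxifen as reporter inducer; Schedule: 15 h tamoxifen pre-treatment, 48 h compound treatment at 37 °C; Signal: fixed-cell fluorescence microscopy, eGFP plus Hoechst; Read-out: percent activation from GFP-positive cell fraction; Control set: stimulated and unstimulated wells.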
* hit, by the source's call. Shown is part of a subset that was picked to be rich in hits.

SMILES	INS promoter act
CCC(C)NS(=O)(=O)c1ccc(OCC(=O)Nc2ccc(F)cc2F)cc1 (stereo not drawn)	462*
C/C=C/c1ccc(OCCCCNCc2ccco2)c(OC)c1	-7
CC1CCN(S(=O)(=O)c2ccc(C(=O)Nc3nnc(-c4ccccn4)o3)cc2)CC1	136
COc1ccc(-c2nc(CS(=O)CC(=O)NCCCN3CC(C)CC(C)C3)c(C)o2)cc1OC (stereo not drawn)	-7
O=C(CSc1nc2ccccc2o1)N/N=C/c1ccccc1	3
O=C(COc1ccc(F)cc1)Nc1ccc(-n2cnnn2)cc1	-3
CC(C)(C)OC(=O)N[C@@H](Cc1ccccc1)c1nnc(SCC(=O)c2ccc(Cl)cc2)o1	507*
CN(C)S(=O)(=O)c1cccc(NC(=S)NC(=O)C2CCCCC2)c1	-8
C/C(=N\NC(=O)c1nn(C)c(C)c1Br)c1cccc(NC(=O)c2ccoc2C)c1	8
CCOc1ccc(NC(=O)C2CCCN(C(=O)NCc3ccccc3)C2)cc1 (stereo not drawn)	493*
O=C(N/N=C1\CC2CC=CC12)c1ccc(O)cc1 (stereo not drawn)	407*
Cc1cc(NC(=O)/C=C/c2cccc(Cl)c2)n(-c2nc3ccccc3[nH]2)n1	300*
O=C(NC(=S)Nc1ccc2c(c1)C(=O)c1ccccc1C2=O)c1ccc(F)cc1	-7
COc1ccc(-c2nc(CN(CC3CCC(=O)N3)C(C)C)c(C)o2)c(C)c1C (stereo not drawn)	8
Cc1nnc(SCC2CCCO2)n1-c1ccccc1 (stereo not drawn)	8
O=C(NC1CCCCC1)c1cc([N+](=O)[O-])ccc1N1CCCCC1	8
Cn1nnc2cc(C(=O)NCc3ccco3)ccc21	7
CCOc1ccc(C(=O)OCCN(CC)CC)cc1	-80
CCc1nn2c(=O)cc(CSc3nc4sc5c(c4c(=O)n3C)CCCC5)nc2s1	100
COC(C(=O)NC(C(C)C)C(C)C)c1ccccc1 (stereo not drawn)	0
COc1ccc(-c2nnn(CC(=O)N(CC(=O)NCCC(C)C)c3ccccc3)n2)cc1OC	0
O=C1c2ccccc2C(=O)N1CCC(=O)N1CCc2ccccc21	0
COc1ccc(NS(=O)(=O)c2cc(C(=O)N3CCN(C(C)=O)CC3)ccc2Cl)cc1	7
Cn1cc(CC(=O)NCCN2CCOCC2)c2ccccc21	0
Cc1ccc(NC(=S)C2=C(O)c3ccccc3N(C)S2(=O)=O)cc1	-8
SMILES	INS promoter act
COc1ccccc1CN1CCNC(=O)C1CC(=O)NCc1c(C)n[nH]c1C (stereo not drawn)	7
N#C/C(=C\c1ccc(OC(=O)c2ccc(Br)s2)cc1)c1nc2ccccc2[nH]1	9
CC(c1ccccc1)n1cc(C(=O)NCc2cccnc2)nn1 (stereo not drawn)	0
COc1ccc([N+](=O)[O-])cc1NC(=O)COC(=O)C=C(C)C	0
CCOc1cccc(C(=O)NC(=S)NCc2cccnc2)c1	-7
CC(Oc1ccccc1)C(=O)Nc1ccc(C(N)=O)cc1 (stereo not drawn)	174*
Cc1cc(C(=O)NNC(=S)NCc2ccco2)nn1C	0
CCn1c(=NC(=O)CSC(C)=O)sc2cc(F)ccc21	79*
CCOC(=O)c1c(NC(=O)CN2CCN(C(=O)c3ccco3)CC2)sc2c1CCCC2	319
CCc1cccc(NC(=O)C2CCCN(S(=O)(=O)c3c(C)[nH]c(=O)[nH]c3=O)C2)c1 (stereo not drawn)	83*
COc1ccc(S(=O)(=O)NCCc2ccc(F)cc2)cc1	-91
O=C(NCCCn1ccnc1)/C(=C/c1ccco1)NC(=O)c1cccs1	115
O=C(c1ccc(S(=O)(=O)c2ccccc2)cc1)N1CCc2ccccc2C1	6
O=C(OC1CCCCC1=O)c1ccc(S(=O)(=O)Nc2ccccc2)cc1 (stereo not drawn)	-9
CC1CCN(C(=O)COc2cccc3c2CCN(Cc2ccccc2)C3=O)CC1	8
Cc1onc(-c2ccccc2)c1C(=O)N1CCN(C)CC1	100*
CCc1ccc(NC(=O)Cc2ccc(OC)cc2)cc1	-3
Cc1ccc(C(=O)NCC(=O)N/N=C/c2cccs2)cc1[N+](=O)[O-]	0
CCC(=O)NCc1ccc2[nH]c(C)cc2c1	-6
C/C(=N\NC(=O)CN1CCOCC1)C(C)(C)C	8
COc1ccccc1-c1nc(S(=O)(=O)c2ccc(Cl)cc2)c(N(C)C)o1	471*
Cc1cccc(-c2nnc(SCC(=O)Nc3ncccn3)n2C)c1	-9
O=C(NCCSc1ccccn1)c1ccc(Cl)cc1Cl	-8
O=c1cc(O)c2ccccc2n1Cc1ccccc1F	-9
O=C(Nc1cccnc1)c1cn(-c2ccccc2)nc1-c1cccs1	-8
SMILES	INS promoter act
Cc1onc(-c2ccccc2)c1C(=O)N1CCN(C(=O)c2ccco2)CC1	-76
Cc1ncc([N+](=O)[O-])n1CCOC(=O)NC(NCc1ccccc1)C(Cl)(Cl)Cl (stereo not drawn)	133*
CC(NC(=O)CSc1nc(=O)cc(N)n1-c1ccccc1)c1ccccc1 (stereo not drawn)	-7
CC(C)(C)c1cc(NC(=O)CCSc2nnc3ccccn23)cc(C(C)(C)C)c1	206
CCOC(=O)c1ccc(NC(=O)COc2ccc(-n3cnnn3)cc2)cc1	3
O=C1CCCCCC1C1(O)C(=O)Nc2ccccc21 (stereo not drawn)	-9
CCOc1ccc(NC(=O)C(C)Oc2ccccc2C(=O)Nc2cccc(Cl)c2Cl)cc1 (stereo not drawn)	-3
O=C(CSc1nnc(-c2ccco2)o1)c1ccccc1Cl	0
C/C(=N/Nc1ccc(C(=O)O)cc1)c1ccc(O)c(O)c1O	4
CC1(C)Cc2c(sc3[nH]c(=S)[nH]c(=O)c23)CO1	-4
CCNS(=O)(=O)c1ccc(NC(=O)c2ccccc2OCC)cc1	206
O=C1C(=O)N(CCCn2ccnc2)C(c2cccnc2)/C1=C(/O)c1ccccc1 (stereo not drawn)	364
COCc1cc(C)nc(SCC[N+](C)(C)CC(=O)Nc2ccccc2)c1C#N	8
CCCCN1C(=O)/C(=C/C=C2\SCCN2C)SC1=S	408*
NS(=O)(=O)c1ccc(NC(=O)C2COc3ccccc3O2)cc1 (stereo not drawn)	4
CC(C)(C)C1CCC(OC(=O)C[N+]2(C)CCCCC2)CC1 (stereo not drawn)	200*
O=C(COC(=O)c1cccnc1Cl)c1ccc(F)cc1	426*
O=C(CCn1cnc(-c2ccccc2)c1-c1ccccc1)N/N=C/c1ccccc1O	0
CCNC(=S)NNC(=O)c1ccc(OC(F)F)cc1	-10
Cc1cc(C)n2nc(CC(=O)NCc3ccc(F)cc3)nc2n1	-7
CC(C)C(c1nnnn1Cc1ccc(F)cc1)N1CCN(Cc2ccc3c(c2)OCO3)CC1 (stereo not drawn)	121*
COc1cccc(-c2nnc(NC(=O)c3ccc4ncsc4c3)o2)c1	0
COc1ccc(NC(=O)c2nc3nccc(C)n3n2)cn1	-4
COc1ccc(CC(=O)Nc2cccc(-c3ccc4nnc(C)n4n3)c2)cc1	0
CN(C)CCN(C(=O)c1cccc(Cl)c1)c1nc2c(Cl)cccc2s1	-10
SMILES	INS promoter act
N#Cc1sc2nc(-c3cccs3)cc(-c3ccccc3)c2c1N	0
COc1cc(NC(=S)NC(=O)CC(C)C)ccc1NC(=O)c1cc2ccccc2o1	9
COc1ccc(-c2cc(CNC(=O)CN(C)Cc3ccccc3)on2)cc1	10
CSc1ccc(C(=O)C2CCCN(C(=O)c3cccc(N4CCOCC4)c3)C2)cc1 (stereo not drawn)	0
COc1ccc(COn2c(=O)c(C)[n+]([O-])c3ccccc32)cc1OC	86*
CCOC(=O)C1CCCN(CCC(=O)Nc2cccc(C)c2)C1 (stereo not drawn)	7
O=C(CSc1nc2ccccc2s1)CSc1nc2ccccc2s1	94*
COc1ccc(C(=O)Nn2c(SCC(=O)c3ccc(Cl)cc3)nc3ccccc3c2=O)cc1	-83
O=C(c1cc(C(=O)NCCc2ccccc2)c(=O)n(CCc2ccccc2)c1)c1cc(Cl)ccc1O	3

Source: PubChem (Columbia University Molecular Screening Center)
